Key:
Rattus norvegicus [1] = experiment: Ex vivo TXA2 ([…]) antagonist activity was determined for U-46,619 induced aggregation (dose ratio) after 3 hr of oral dosing (10 mg/kg) in the rat; format: functional
In short: (§1)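 Conscious rats (n = 6) dosed by oral gavage, then anesthetized and bled from the abdominal aorta at 1, 3 or 5 h. Platelet-rich plasma aggregated with U46619 before and after dosing to give a U46619 dose ratio. ">" values mark the maximum dose ratio achievable at the top U46619 concentration (1 × 10^-4 M).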

Canis familiaris [2] = experiment: Ex vivo TXA2 ([…]) antagonist activity was determined for U-46,619 induced aggregation (dose ratio) after 2 hr of oral dosing (1 mg/kg) in the dog; format: functional, Canis lupus familiaris
In short: (§2)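 Dogs (n = 4) dosed orally, blood sampled at 2, 5, 8 and 24 h. Platelet-rich plasma aggregated with U46619 plus a predetermined threshold ADP concentration (about 0.4–1.2 × 10^-6 M), compared before vs after dosing to give a U46619 dose ratio. ">" marks the maximum achievable ratio at top U46619 (1 × 10^-4 M).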

Rattus norvegicus [3] = experiment: Ex vivo TXA2 ([…]) antagonist activity was determined for U-46,619 induced aggregation (dose ratio) after 3 hr of oral dosing (5 mg/kg) in the rat; format: functional; in short: as §1
Canis familiaris [4] = experiment: Ex vivo TXA2 ([…]) antagonist activity was determined for U-46,619 induced aggregation (dose ratio) after 24 hr of oral dosing (10 mg/kg) in the dog; format: functional, Canis lupus familiaris; in short: as §2
Homo sapiens = organism: Homo sapiens; experiment: In vitro inhibition of U-46,619-induced aggregation of unwashed human platelets.; format: functional
In short: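 Citrated (3.2%) human venous blood spun at 200g for 10 min. Platelet-rich plasma aggregated with U46619 with or without several antagonist concentrations.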

Rattus norvegicus [5] = experiment: Ex vivo […] (TXA2 synthase) inhibitory activity after 1 hr of oral dosing (5 mg/kg) in the rat; format: functional
In short: (§3)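 Rats (n = 6) gavaged, anesthetized, aortic blood taken at 1, 3 or 5 h after dosing. A blood aliquot was challenged with collagen and TXB2 measured by radioimmunoassay; expressed as % inhibition of TXA2 synthase (±SEM).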

Rattus norvegicus [6] = experiment: Ex vivo […] (TXA2 synthase) inhibitory activity after 3 hr of oral dosing (3 mg/kg) in the rat; format: functional; in short: as §3
Canis familiaris [7] = experiment: Ex vivo TXA2 ([…]) antagonist activity was determined for U-46,619 induced aggregation (dose ratio) after 8 hr of oral dosing (3 mg/kg) in the dog; format: functional, Canis lupus familiaris; in short: as §2
Rattus norvegicus [8] = experiment: Ex vivo […] (TXA2 synthase) inhibitory activity after 1 hr of oral dosing (10 mg/kg) in the rat; format: functional; in short: as §3
Rattus norvegicus [9] = experiment: Ex vivo TXA2 ([…]) antagonist activity was determined for U-46,619 induced aggregation (dose ratio) after 1 hr of oral dosing (5 mg/kg) in the rat; format: functional; in short: as §1
Rattus norvegicus [10] = experiment: Ex vivo […] (TXA2 synthase) inhibitory activity after 5 hr of oral dosing (5 mg/kg) in the rat; format: functional; in short: as §3
Canis familiaris [11] = experiment: Ex vivo TXA2 ([…]) antagonist activity was determined for U-46,619 induced aggregation (dose ratio) after 5 hr of oral dosing (1 mg/kg) in the dog; format: functional, Canis lupus familiaris; in short: as §2
Rattus norvegicus [12] = experiment: Ex vivo […] (TXA2 synthase) inhibitory activity after 3 hr of oral dosing (10 mg/kg) in the rat; format: functional; in short: as §3
Rattus norvegicus [13] = experiment: Ex vivo […] (TXA2 synthase) inhibitory activity after 3 hr of oral dosing (5 mg/kg) in the rat; format: functional
In short: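 Conscious rats (n = 6) were gavaged with compound, then anesthetized, and blood was drawn from the abdominal aorta at 1, 3 and 5 h after dosing. A blood aliquot was stimulated with collagen and the TXB2 formed was measured by radioimmunoassay. Results are expressed as % inhibition of TXA2 synthase activity (±SEM).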

Rattus norvegicus [14] = experiment: Ex vivo […] (TXA2 synthase) inhibitory activity after 1 hr of oral dosing (1 mg/kg) in the rat; format: functional; in short: as §3
Rattus norvegicus [15] = experiment: Ex vivo […] (TXA2 synthase) inhibitory activity after 1 hr of oral dosing (3 mg/kg) in the rat; format: functional; in short: as §3
Prostacyclin synthase = target: T1, Prostacyclin synthase (Homo sapiens, UniProt Q16647); experiment: In vitro inhibition of Prostaglandin I2 synthase in cultured human endothelial cells
T1 sequence (Q16647 whole entry): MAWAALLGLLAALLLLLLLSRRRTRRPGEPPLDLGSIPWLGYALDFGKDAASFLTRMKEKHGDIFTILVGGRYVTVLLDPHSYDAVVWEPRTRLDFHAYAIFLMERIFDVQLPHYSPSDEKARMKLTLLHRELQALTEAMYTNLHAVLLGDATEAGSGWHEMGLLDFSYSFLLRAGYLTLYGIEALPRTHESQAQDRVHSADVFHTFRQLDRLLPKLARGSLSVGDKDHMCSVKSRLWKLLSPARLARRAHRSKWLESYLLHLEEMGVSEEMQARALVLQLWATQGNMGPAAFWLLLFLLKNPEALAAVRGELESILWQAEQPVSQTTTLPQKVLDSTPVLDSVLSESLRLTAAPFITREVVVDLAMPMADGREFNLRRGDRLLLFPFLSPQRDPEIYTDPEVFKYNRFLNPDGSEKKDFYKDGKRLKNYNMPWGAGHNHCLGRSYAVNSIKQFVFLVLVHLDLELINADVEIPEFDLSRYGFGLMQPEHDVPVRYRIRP

Canis familiaris [16] = experiment: Ex vivo TXA2 ([…]) antagonist activity was determined for U-46,619 induced aggregation (dose ratio) after 5 hr of oral dosing (10 mg/kg) in the dog; format: functional, Canis lupus familiaris; in short: as §2
Rattus norvegicus [17] = experiment: Ex vivo TXA2 ([…]) antagonist activity was determined for U-46,619 induced aggregation (dose ratio) after 1 hr of oral dosing (3 mg/kg) in the rat; format: functional; in short: as §1
Rattus norvegicus [18] = experiment: Ex vivo […] (TXA2 synthase) inhibitory activity after 3 hr of oral dosing (1 mg/kg) in the rat; format: functional; in short: as §3
Rattus norvegicus [19] = experiment: Ex vivo TXA2 ([…]) antagonist activity was determined for U-46,619 induced aggregation (dose ratio) after 3 hr of oral dosing (3 mg/kg) in the rat; format: functional; in short: as §1
Canis familiaris [20] = experiment: Ex vivo TXA2 ([…]) antagonist activity was determined for U-46,619 induced aggregation (dose ratio) after 24 hr of oral dosing (1 mg/kg) in the dog; format: functional, Canis lupus familiaris; in short: as §2
Rattus norvegicus [21] = experiment: Ex vivo TXA2 ([…]) antagonist activity was determined for U-46,619 induced aggregation (dose ratio) after 1 hr of oral dosing (1 mg/kg) in the rat; format: functional; in short: as §1
Canis familiaris [22] = experiment: Ex vivo TXA2 ([…]) antagonist activity was determined for U-46,619 induced aggregation (dose ratio) after 8 hr of oral dosing (1 mg/kg) in the dog; format: functional, Canis lupus familiaris; in short: as §2
Canis familiaris [23] = experiment: Ex vivo TXA2 ([…]) antagonist activity was determined for U-46,619 induced aggregation (dose ratio) after 8 hr of oral dosing (10 mg/kg) in the dog; format: functional, Canis lupus familiaris; in short: as §2
Rattus norvegicus [24] = experiment: Ex vivo […] (TXA2 synthase) inhibitory activity after 5 hr of oral dosing (10 mg/kg) in the rat; format: functional; in short: as §3
Rattus norvegicus [25] = experiment: Ex vivo TXA2 ([…]) antagonist activity was determined for U-46,619 induced aggregation (dose ratio) after 3 hr of oral dosing (1 mg/kg) in the rat; format: functional; in short: as §1
Canis familiaris [26] = experiment: Ex vivo TXA2 ([…]) antagonist activity was determined for U-46,619 induced aggregation (dose ratio) after 24 hr of oral dosing (3 mg/kg) in the dog; format: functional, Canis lupus familiaris; in short: as §2

IC50 (Prostacyclin synthase): 28 µM
SMILES: Cc1ccc(OC(C)(C)C2OCC(C/C=C\CCC(=O)O)C(c3cccnc3)O2)c([N+](=O)[O-])c1 (stereo in doubt; 7x)
Antagonist activity (Rattus norvegicus [1]): >71
Antagonist activity (Canis familiaris [2]): >506
Antagonist activity (Rattus norvegicus [3]): >59
Antagonist activity (Canis familiaris [4]): >522
pA2 (Homo sapiens): 8.43
Inhibition (Rattus norvegicus [5]): 92.9%
Inhibition (Rattus norvegicus [6]): 82.5%
Antagonist activity (Canis familiaris [7]): >321
Inhibition (Rattus norvegicus [8]): 95.6%
Antagonist activity (Rattus norvegicus [9]): >60
Inhibition (Rattus norvegicus [10]): 79.3%
Antagonist activity (Canis familiaris [11]): >506
Inhibition (Rattus norvegicus [12]): 93.9%
Inhibition (Rattus norvegicus [13]): 89.2%
Inhibition (Rattus norvegicus [14]): 61.8%
Inhibition (Rattus norvegicus [15]): 90.8%
Antagonist activity (Canis familiaris [16]): >522
Antagonist activity (Rattus norvegicus [17]): >34
Inhibition (Rattus norvegicus [18]): 38.8%
Antagonist activity (Rattus norvegicus [19]): >23
Antagonist activity (Canis familiaris [20]): >1.4
Antagonist activity (Rattus norvegicus [21]): >21
Antagonist activity (Canis familiaris [22]): >506
Antagonist activity (Canis familiaris [23]): >522
Inhibition (Rattus norvegicus [24]): 89%
Antagonist activity (Rattus norvegicus [25]): >27
Antagonist activity (Canis familiaris [26]): >281

— ChEMBL document CHEMBL1128245, “Dual-acting thromboxane receptor antagonist/synthase inhibitors: synthesis and biological properties of [2-substituted-4-(3-pyridyl)-1,3-dioxan-5-yl] alkenoic acids” (J Med Chem, 1995)
